Source: ChEMBL document CHEMBL1121715, “New antiarrhythmic agents. 4. 1'-(Aminoalkyl)-1,2,3,4-tetrahydronaphthalene-1-spiro-3'-pyrrolidine-2',5'-dione derivatives” (J Med Chem, 1981)
Where “and” joins values, the source holds several entries; their conditions need not be identical. Equal values may be shown once.

Columns and labels:
[1] = system: Mus musculus; assay: Ataxia was measured in mice after sc administration at given dose; assay type: functional
Method in brief: (§1)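 Mice in groups of 10 received drug sc in 0.9% saline and were watched 20 min for overt toxicity before chloroform exposure. At least three doses were given.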

[2] = organism: Mus musculus; assay: Percentage toxicity measured as convulsions.; assay type: organism-based; details: in vivo
Method in brief: (§2)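 Mice (groups of 10) were dosed sc with drug in 0.9% saline and watched for 20 min for overt toxicity (ataxia, convulsions, loss of righting reflex, death) before chloroform exposure.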

[3] = organism: Mus musculus; assay: Percentage toxicity measured as loss of righting reflex.; assay type: organism-based; details: in vivo; method in brief: as §2
[4] = organism: Mus musculus; assay: Percentage toxicity measured as ataxia.; assay type: organism-based; details: in vivo; method in brief: as §2
[5] = system: Mus musculus; assay: Protection against chloroform induced arrhythmias was measured in mice after sc administration at given dose; assay type: functional
Method in brief: (§3)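 Groups of 10 unanesthetized mice got sc injection of drug in 0.9% saline. After 20 min observation they were placed one by one in chloroform-vapor-saturated air. When breathing stopped, the thorax was opened and the heart inspected by eye; coordinated ventricular contractions counted as protected.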

[6] = Percentage toxicity measured as death of mice.; assay type: organism-based; parameters: concentration or dose not given beside the values; details: mouse, in vivo; read-out: Death
[7] = system: Mus musculus; assay: Protection against chloroform induced arrhythmias in mice after subcutaneous administration at 100 mg/kg dose.; assay type: functional; method in brief: as §3
[8] = system: Mus musculus; assay: Protection against chloroform induced arrhythmias was measured in mice after sc administration at given dose.; assay type: functional; details: Mus musculus, sc; read-out: ED50; method in brief: as §3
[9] = Total body clearance was measured at given dose.; assay type: ADME, organism-based; details: in vivo
Method in brief: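 Blood levels came from the iv-infused dogs, measured by GC-FID after methylene chloride extraction and heptafluorobutyryl derivatization with an internal standard. Total body clearance was total dose divided by the blood-level AUC (zero to infinity); volume of distribution was clearance divided by the elimination rate constant.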

[10] = organism: Canis familiaris; assay: (§4) Toxicity of blood level was measured; assay type: organism-based, Canis lupus familiaris; details: dog, in vivo
Method in brief: (§5)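 In coronary-ligated conscious dogs under iv infusion, blood was sampled at toxicity. Drug was extracted with methylene chloride at pH 10.3 (ammonium citrate/ammonia) with another analogue as internal standard, then derivatized with heptafluorobutyrylimidazole. Assay was GC-FID on 3% JXR, quantified from drug/internal standard peak-height ratio against standard curves; results in μmol/mL.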

[11] = system: Canis familiaris; assay: MABP value was measured in anesthetized dog at 0.047 dose.; assay type: functional, Canis lupus familiaris; details: in the assay text read “unanesthetized dog” for “anesthetized dog”
Method in brief: (§6)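 Adult female dogs (6.7–14.5 kg) had two-stage ligation of the left anterior descending coronary artery the day before testing. After control ventricular rate, % ectopic beats and mean arterial pressure were recorded, the drug (HCl salt, isotonic solution) was infused iv without anesthesia at 0.1, 0.5 or 1.0 (mg/kg)/min, mostly 0.5. Infusion continued until the arrhythmia was abolished or cardiovascular/CNS toxicity appeared. Cumulative dose is given in mmol/kg; toxicity included convulsion and P-R prolongation ≥25%.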

[12] = system: Canis familiaris; assay: Ventricular rate was measured in anesthetized dog at 0.016 dose; assay type: functional, Canis lupus familiaris, Heart; details: in the assay text read “unanesthetized dog” for “anesthetized dog”; method in brief: as §6
[13] = system: Canis familiaris; assay: % ectopic beats was measured in anesthetized dog at 0.016 dose.; assay type: functional, Canis lupus familiaris, Heart; details: in the assay text read “unanesthetized” for “anesthetized”
Method in brief: (§7)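 Adult female dogs (6.7–14.5 kg) had the left anterior descending coronary artery ligated in two stages the day before testing. Dogs were unanesthetized. Ectopic beats (% of ventricular rate) and mean arterial pressure were read at maximal antiarrhythmic effect against the cumulative dose.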

[14] = system: Canis familiaris; assay: Ventricular rate was measured in anesthetized dog at 0.047 dose; assay type: functional, Canis lupus familiaris, Heart; details: in the assay text read “unanesthetized dog” for “anesthetized dog”; method in brief: as §6
[15] = Maximal concentration in dogs after 34 umol/kg intravenous dose; details: dog, in vivo
[16] = system: Canis familiaris; assay: % ectopic beats was measured in anesthetized dog at 0.047 dose.; assay type: functional, Canis lupus familiaris, Heart; details: in the assay text read “unanesthetized” for “anesthetized”; method in brief: as §7
[17] = Volume of distribution was measured at given dose of 34 umol/kg; assay type: ADME, organism-based; details: in vivo
Method in brief: (§8)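 In dogs given iv infusions, blood samples were alkaline-extracted (pH 10.3) into methylene chloride and derivatized with heptafluorobutyrylimidazole. Concentrations were measured by GC-FID against an internal standard using standard curves. Clearance was total dose ÷ blood-level AUC (zero to infinity), and volume of distribution was clearance ÷ elimination rate constant.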

[18] = system: Canis familiaris; assay: MABP value was measured in anesthetized dog at 0.016 dose.; assay type: functional, Canis lupus familiaris; details: in the assay text read “unanesthetized dog” for “anesthetized dog”; method in brief: as §7
[19] = Volume of distribution was measured at given dose of 43 umol/kg; assay type: ADME, organism-based; details: in vivo; method in brief: as §8
[20] = organism: Canis familiaris; assay: (§9) The dose at which toxicity was measured.; assay type: organism-based, Canis lupus familiaris; details: dog, in vivo; method in brief: as §6
[21] = organism: Canis familiaris; assay: as §4; assay type: organism-based, Canis lupus familiaris; details: dog, in vivo; method in brief: as §5; remark: listed apart in the source
[22] = Volume of distribution was measured at given dose of 81 umol/kg; assay type: ADME, organism-based; details: in vivo; method in brief: as §8
[23] = organism: Canis familiaris; assay: (§10) Maximum dose of the Compound; assay type: functional, Canis lupus familiaris; method in brief: as §6
[24] = system: Canis familiaris; assay: Blood level was measured in anesthetized dog at 0.016d ose.; assay type: functional, Canis lupus familiaris; details: in the assay text read “unanesthetized” for “anesthetized”
Method in brief: (§11)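 Blood was sampled from unanesthetized dogs with coronary-ligation arrhythmias during iv drug infusion. Each 1 mL sample was mixed with internal standard and pH 10.3 ammonium citrate/ammonia buffer and extracted into methylene chloride. The extract was dried at 50 °C and derivatized with heptafluorobutyrylimidazole. Analysis was by GC with flame-ionization detection (3% JXR column, 220 °C). Concentration came from the drug/internal standard peak-height ratio against standard curves.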

[25] = Maximal concentration in dogs after intravenous administration; details: dog, in vivo
[26] = system: Canis familiaris; assay: as above; details: dog, in vivo
[27] = organism: Canis familiaris; assay: as §10; assay type: ADME, organism-based, Canis lupus familiaris; details: dog, in vivo; method in brief: as §6
[28] = system: Canis familiaris; assay: Blood level was measured in anesthetized 0.047 at given dose.; assay type: functional, Canis lupus familiaris; details: in the assay text read “unanesthetized” for “anesthetized”; method in brief: as §11
[29] = organism: Canis familiaris; assay: as §9; assay type: organism-based, Canis lupus familiaris; details: dog, in vivo; method in brief: as §6; remark: listed apart in the source
[30] = system: Mus musculus; assay: Ataxia was measured in mice after sc administration at given dose.; assay type: functional; method in brief: as §1

## CCN(CC)CCCN1C(=O)CC2(CCCc3ccc(OC(C)C)cc32)C1=O (centres undefined)
[1]
  ED50: 110 µmol/kg
[2]
  Convulsion: 100%
[3]
  Loss of righting reflex: 0%
[4]
  Ataxia: 100%
[5]
  ED50: 140 µmol/kg
[6]
  mortality: 0%
[7]
  Protection: 90%

## CCN(CC)C(C)CCN1C(=O)CC2(CCCc3ccc(O)cc32)C1=O (centres undefined)
[1]
  ED50: 80 µmol/kg
[2]
  Convulsion: 100%
[3]
  Loss of righting reflex: 100%
[4]
  Ataxia: 100%
[5]
  ED50: 80 µmol/kg
[6]
  mortality: 20%
[7]
  Protection: 80%

## CCN(CC)CCCCN1C(=O)CC2(CCCc3ccc(OC)cc32)C1=O (centres undefined)
[8]
  ED50: 130 µmol/kg
[9]
  ClB: 8.22 mL/min/kg and 12.8 mL/min/kg
[9]; ClB
  clearance: 10.4 mL/min/kg
[2]
  Convulsion: 0%
[3]
  Loss of righting reflex: 0%
[10]
  Blood level: 0.029 uM ml-1
[11]
  MABP: 100 mmHg
[12]
  Ventricular rate: 147 beats min-1
[13]
  Etopic beats: 1%
[14]
  Ventricular rate: 165 beats min-1
[15]
  Cmax: 12 µM
[4]
  Ataxia: 0%
[16]
  Etopic beats: 0%
[17]
  Vd: 2.64 L/kg
[6]
  mortality: 0%
[18]
  MABP: 95 mmHg
[19]
  Vd: 2.47 L/kg
[7]
  Protection: 80%
[20]
  Cumulative dose: 0.02
[21]
  Blood level: 18 µM
[22]
  Vd: 3.41 L/kg
[23]
  Dose: 81 µM/kg and 43 µM/kg
[24]
  Blood level: 0.011 uM ml-1
[25]
  Cmax: 29 µM
[26]
  Cmax: 20 µM
[27]
  Dose: 34 µM/kg
[28]
  Blood level: 0.02 uM ml-1
[29]
  Cumulative dose: 0.081

## CCN(CC)CCCCN1C(=O)CC2(CCCc3ccccc32)C1=O (centres undefined)
[1]
  ED50: 180 µmol/kg
[2]
  Convulsion: 0%
[3]
  Loss of righting reflex: 0%
[4]
  Ataxia: 100%
[5]
  ED50: 180 µmol/kg
[6]
  mortality: 0%
[7]
  Protection: 90%

## CCN(CC)CCCCN1C(=O)CC2(CCCc3cc(O)ccc32)C1=O (centres undefined)
[8]
  ED50: 260 µmol/kg
[2]
  Convulsion: 0%
[3]
  Loss of righting reflex: 0%
[4]
  Ataxia: 0%
[6]
  mortality: 0%
[7]
  Protection: 70%

## CCCC1(c2ccccc2)CC(=O)N(CCN(C)C)C1=O (centres undefined)
[8]
  ED50: 390 µmol/kg
[2]
  Convulsion: 0%
[3]
  Loss of righting reflex: 0%
[4]
  Ataxia: 100%
[6]
  mortality: 0%
[7]
  Protection: 40%
[30]
  ED50: 270 µmol/kg

## CCN(CC)CCCN1C(=O)CC2(CCCc3ccccc32)C1=O (centres undefined)
[1]
  ED50: 190 µmol/kg
[2]
  Convulsion: 0%
[3]
  Loss of righting reflex: 0%
[4]
  Ataxia: 100%
[5]
  ED50: 200 µmol/kg
[6]
  mortality: 0%
[7]
  Protection: 80%
